ChEMBL document CHEMBL1123230, “Synthesis and biological activities of dynorphin A analogues with opioid antagonist properties” (J Med Chem, 1986)

Tests used:
[1] = target: Kappa-type opioid receptor (Cavia porcellus, UniProt P41144); assay: Compound was evaluated for the inhibition of [3H]bremazocine binding to Opioid receptor kappa 1 in guinea pig cerebellum membrane homogenates.; assay type: cell membranes
In short: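 Guinea pig cerebellum crude membranes were incubated with [3H]bremazocine (0.5 nM) at 25 °C for 60 min with peptidase inhibitors. Values are the mean ± SEM of at least three independent observations.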

Cavia porcellus [2] = species: Cavia porcellus; assay: The compound was evaluated for the antagonistic activity against DAGO (mu-receptor) in guinea pig ileum.; assay type: functional
Cavia porcellus [3] = species: Cavia porcellus; assay: The compound was evaluated for the antagonistic activity against dynorphin A in guinea pig ileum; assay type: functional
In short: (§1)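 Isolated electrically stimulated organ (guinea pig ileum myenteric plexus-longitudinal muscle; rabbit vas deferens), run with a peptidase-inhibitor mixture, twitch contractions recorded. In the antagonism test, the peptide concentration was set to depress the twitch by 20-40%. Analogue tested up to 10 μM. Ke is the concentration reducing the effect of a double dynorphin A dose to that of a single dose. Mean ± SEM of at least four independent measurements.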

[4] = target: T1, Kappa-type opioid receptor (Homo sapiens, UniProt P41145); assay: Compound was evaluated for the agonistic activity against Opioid receptor kappa 1 in rabbit vas deferens.; assay type: functional, Oryctolagus cuniculus; conditions: target entry is the homologue from another species
In short: (§2)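 Isolated organs (guinea pig ileum myenteric plexus-longitudinal muscle, hamster vas deferens, rabbit vas deferens) were electrically stimulated, and inhibition of the evoked twitch contractions was recorded. The bath held a peptidase inhibitor mixture. Peptides were tested up to 10 μM.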

[5] = target: Delta-type opioid receptor (Rattus norvegicus, UniProt P33533); assay: Compound was evaluated for the inhibition of [3H]DSLET([[3H]D-Ser2,Leu5,Thr6]enkephalin binding to Opioid receptor delta 1 in rat brain homogenates.; assay type: tissue-based
[6] = target: Delta-type opioid receptor (Rattus norvegicus) (UniProt P33533); assay: Hill coefficient value was measured against delta sites in rat brain homogenates; assay type: tissue-based
[7] = target: Mu-type opioid receptor (Rattus norvegicus) (UniProt P33535); assay: Hill coefficient value was measured against mu sites in rat brain homogenates; assay type: tissue-based
[8] = target: Kappa-type opioid receptor (Cavia porcellus) (UniProt P41144); assay: Hill coefficient value was measured against Opioid receptor kappa 1 in guinea pig cerebellum membrane homogenates; assay type: cell membranes
Mu-type opioid receptor [9] = target: Mu-type opioid receptor (Cavia porcellus, UniProt P97266); assay: Compound was evaluated for the agonistic activity against Opioid receptor mu 1 in guinea pig ileum.; assay type: functional, tissue-based; in short: as §2
Oryctolagus cuniculus = species: Oryctolagus cuniculus; assay: The compound was evaluated for the antagonistic activity in rabbit vas deferens; assay type: functional; in short: as §1
[10] = system: Delta-type opioid receptor; assay: Receptor selectivity index is the ratio of the apparent KI at delta opioid receptor over the apparent KI at the highest affinity site
In short: (§3)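 RSI is the apparent KI at the given site divided by the apparent KI at the highest-affinity site. KI values come from [3H]DAGO (μ) and [3H]DSLET (δ) binding in rat brain membranes and [3H]bremazocine (κ) binding in guinea pig cerebellum membranes, all at 25 °C with peptidase inhibitors.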

[11] = target: T1, Kappa-type opioid receptor; assay: Receptor selectivity index is the ratio of the apparent KI at kappa opioid receptor over the apparent KI at the highest affinity site; in short: as §3
Mu-type opioid receptor [12] = target: Mu-type opioid receptor (Rattus norvegicus, UniProt P33535); assay: Compound was evaluated for the inhibition of [3H]DAGO([[3H]D-Ala,MePhe4,Glyol5]enkephalin) binding to mu sites in rat brain homogenates.; assay type: tissue-based
Cricetinae gen. sp. = assay: The compound was evaluated for the antagonistic activity in hamster vas deferens; assay type: functional, Cricetulus griseus
In short: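 Agonist concentration chosen to depress twitch height by 20-40%. Ke is the peptide concentration that reduces the effect of a double agonist dose to that of a single dose. Peptide tested up to 10 μM. At least four independent measurements.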

Sequence of Mu-type opioid receptor (Cavia porcellus, UniProt P97266) (P97266 whole entry): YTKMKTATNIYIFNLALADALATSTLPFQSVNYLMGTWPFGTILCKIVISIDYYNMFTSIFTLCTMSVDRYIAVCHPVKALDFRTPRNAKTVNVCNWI
Sequence of Mu-type opioid receptor (Rattus norvegicus) (P33535 whole entry): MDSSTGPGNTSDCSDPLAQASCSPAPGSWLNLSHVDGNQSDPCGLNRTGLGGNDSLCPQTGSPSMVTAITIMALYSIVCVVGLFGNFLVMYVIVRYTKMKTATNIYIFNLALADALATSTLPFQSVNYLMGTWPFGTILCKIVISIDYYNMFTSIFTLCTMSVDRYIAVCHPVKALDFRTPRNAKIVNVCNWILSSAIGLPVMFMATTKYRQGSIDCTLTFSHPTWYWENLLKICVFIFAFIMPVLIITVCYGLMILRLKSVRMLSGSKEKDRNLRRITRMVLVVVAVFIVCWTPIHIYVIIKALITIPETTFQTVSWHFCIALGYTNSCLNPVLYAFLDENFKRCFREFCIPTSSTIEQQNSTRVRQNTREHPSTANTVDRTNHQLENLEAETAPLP
Sequence of Mu-type opioid receptor (Rattus norvegicus, UniProt P33535) (P33535 whole entry): as above
Sequence of Kappa-type opioid receptor (Cavia porcellus) (P41144 whole entry): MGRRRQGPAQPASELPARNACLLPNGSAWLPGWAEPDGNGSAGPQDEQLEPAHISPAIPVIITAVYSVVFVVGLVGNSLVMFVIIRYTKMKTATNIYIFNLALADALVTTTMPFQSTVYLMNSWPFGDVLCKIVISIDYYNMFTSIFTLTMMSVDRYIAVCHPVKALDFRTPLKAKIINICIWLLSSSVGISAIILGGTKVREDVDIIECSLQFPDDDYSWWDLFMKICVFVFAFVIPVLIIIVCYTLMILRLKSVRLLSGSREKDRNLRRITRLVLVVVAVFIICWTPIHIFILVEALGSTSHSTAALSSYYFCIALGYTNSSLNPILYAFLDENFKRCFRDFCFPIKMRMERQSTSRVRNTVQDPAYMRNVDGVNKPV
Sequence of Kappa-type opioid receptor (Cavia porcellus, UniProt P41144) (P41144 whole entry): as above
Sequence of Delta-type opioid receptor (Rattus norvegicus) (P33533 whole entry): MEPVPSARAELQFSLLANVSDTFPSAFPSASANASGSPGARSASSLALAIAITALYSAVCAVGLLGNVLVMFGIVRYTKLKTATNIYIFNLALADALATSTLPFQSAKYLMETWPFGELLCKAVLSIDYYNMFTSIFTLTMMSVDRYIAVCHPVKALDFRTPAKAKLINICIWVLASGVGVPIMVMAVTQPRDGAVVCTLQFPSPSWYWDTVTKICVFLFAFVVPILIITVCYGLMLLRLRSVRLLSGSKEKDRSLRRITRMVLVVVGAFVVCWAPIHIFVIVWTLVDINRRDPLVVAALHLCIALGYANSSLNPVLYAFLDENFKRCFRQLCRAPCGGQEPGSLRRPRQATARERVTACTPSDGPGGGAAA
Sequence of Delta-type opioid receptor (Rattus norvegicus, UniProt P33533) (P33533 whole entry): as above
T1 sequence (P41145 whole entry): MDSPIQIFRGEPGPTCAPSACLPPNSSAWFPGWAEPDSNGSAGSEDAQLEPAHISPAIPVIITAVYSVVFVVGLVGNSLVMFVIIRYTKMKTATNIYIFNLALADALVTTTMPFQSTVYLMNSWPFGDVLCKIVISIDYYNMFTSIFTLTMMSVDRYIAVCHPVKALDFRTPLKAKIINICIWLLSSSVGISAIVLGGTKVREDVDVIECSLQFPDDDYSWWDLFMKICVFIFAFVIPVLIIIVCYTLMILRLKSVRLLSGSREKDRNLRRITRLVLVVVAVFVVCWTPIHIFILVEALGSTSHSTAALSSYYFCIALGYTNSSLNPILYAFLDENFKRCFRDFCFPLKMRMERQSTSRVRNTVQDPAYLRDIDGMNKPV

CC[C@H](C)[C@H](NC(=O)[C@H](CCCNC(=N)N)NC(=O)[C@H](CCCNC(=N)N)NC(=O)[C@H](CC(C)C)NC(=O)[C@H](Cc1ccccc1)NC(=O)CNC(=O)CNC(=O)[C@@H](N)Cc1ccc(O)cc1)C(=O)N[C@@H](CCCNC(=N)N)C(=O)N1CCC[C@H]1C(=O)N[C@@H](CCCCN)C(=O)N[C@@H](CC(C)C)C(=O)N[C@@H](CCCCN)C(=O)N[C@@H](Cc1c[nH]c2ccccc12)C(=O)N[C@@H](CC(=O)O)C(=O)N[C@@H](CC(N)=O)C(=O)N[C@@H](CCC(N)=O)C(=O)O
Ki [1]: 0.23 nM

CC(C)C[C@H](NC(=O)[C@@H](Cc1c[nH]c2ccccc12)NC(=O)CNC(=O)CNC(=O)[C@@H](N)Cc1ccc(O)cc1)C(=O)N[C@@H](CCCN=C(N)N)C(=O)N[C@@H](CCCN=C(N)N)C(=O)N[C@H](Cc1c[nH]c2ccccc12)C(=O)N[C@@H](CCCN=C(N)N)C(=O)N1CCC[C@@H]1C(=O)N[C@@H](CCCCN)C(=O)O
Ke (Cavia porcellus [2]): 249 nM | Ke (Cavia porcellus [3]): 606 nM | Ki [1]: 73 nM | IC50 [4]: > 10000 nM | Ki [5]: 631 nM | Hill coefficient [6]: 0.92 | Hill coefficient [7]: 1.06 | Hill coefficient [8]: 0.85 | IC50 (Mu-type opioid receptor [9]): > 10000 nM | Ke (Oryctolagus cuniculus): 1432 nM | Ratio [10]: 8.6 | Ratio [11]: 1 | Ki (Mu-type opioid receptor [12]): 142 nM

CC(C)C[C@H](NC(=O)[C@@H](Cc1c[nH]c2ccccc12)NC(=O)CNC(=O)[C@@H](Cc1c[nH]c2ccccc12)NC(=O)[C@@H](N)Cc1ccc(O)cc1)C(=O)N[C@@H](CCCN=C(N)N)C(=O)N[C@@H](CCCN=C(N)N)C(=O)N[C@H](Cc1c[nH]c2ccccc12)C(=O)N[C@@H](CCCN=C(N)N)C(=O)N1CCC[C@@H]1C(=O)N[C@@H](CCCCN)C(=O)O
Ke (Cavia porcellus [2]): 83 nM | Ke (Cavia porcellus [3]): 61 nM | Ki [1]: 23.8 nM | IC50 [4]: > 10000 nM | Ki [5]: 134 nM | Hill coefficient [6]: 0.86 | Hill coefficient [7]: 0.89 | Hill coefficient [8]: 0.85 | IC50 (Mu-type opioid receptor [9]): > 10000 nM | Ke (Oryctolagus cuniculus): 293 nM | Ratio [10]: 5.6 | Ratio [11]: 1 | Ki (Mu-type opioid receptor [12]): 51.5 nM

NCCCC[C@H](NC(=O)[C@H]1CCCN1C(=O)[C@H](CCCN=C(N)N)NC(=O)[C@@H](Cc1c[nH]c2ccccc12)NC(=O)[C@H](CCCN=C(N)N)NC(=O)[C@H](CCCN=C(N)N)NC(=O)[C@@H](Cc1c[nH]c2ccccc12)NC(=O)[C@H](Cc1ccccc1)NC(=O)CNC(=O)CNC(=O)[C@@H](N)Cc1ccc(O)cc1)C(=O)O
Ke (Cavia porcellus [2]): 13.9 nM | Ki [1]: 20.6 nM | IC50 [4]: > 10000 nM | Ki [5]: 303 nM | Hill coefficient [6]: 0.9 | Hill coefficient [7]: 1.23 | Hill coefficient [8]: 0.96 | IC50 (Mu-type opioid receptor [9]): 69 nM | Ke (Oryctolagus cuniculus): 199 nM | Ratio [10]: 15 | Ratio [11]: 1 | Ki (Mu-type opioid receptor [12]): 20.3 nM

CC(C)C[C@H](NC(=O)[C@H](Cc1ccccc1)NC(=O)CNC(=O)[C@@H](Cc1c[nH]c2ccccc12)NC(=O)[C@@H](N)Cc1ccc(O)cc1)C(=O)N[C@@H](CCCN=C(N)N)C(=O)N[C@@H](CCCN=C(N)N)C(=O)N[C@H](Cc1c[nH]c2ccccc12)C(=O)N[C@@H](CCCN=C(N)N)C(=O)N1CCC[C@@H]1C(=O)N[C@@H](CCCCN)C(=O)O
Ke (Cavia porcellus [3]): 206 nM | Ki [1]: 153 nM | IC50 [4]: > 10000 nM | Ki [5]: 561 nM | Hill coefficient [6]: 0.72 | Hill coefficient [7]: 1.15 | Hill coefficient [8]: 0.83 | IC50 (Mu-type opioid receptor [9]): 8890 nM | Ke (Oryctolagus cuniculus): 433 nM | Ratio [10]: 5.5 | Ratio [11]: 1.5 | Ki (Mu-type opioid receptor [12]): 103 nM

CC[C@H](C)[C@H](NC(=O)[C@H](CCCNC(=N)N)NC(=O)[C@H](CCCNC(=N)N)NC(=O)[C@H](CC(C)C)NC(=O)[C@H](Cc1ccccc1)NC(=O)CNC(=O)CNC(=O)[C@@H](N)Cc1ccc(O)cc1)C(=O)N[C@@H](CCCNC(=N)N)C(=O)N1CCC[C@H]1C(=O)N[C@@H](CCCCN)C(=O)O [DYNORPHIN A (1-11)]
IC50 [4]: 13.1 nM

CC(C)C[C@H](NC(=O)[C@H](Cc1ccccc1)NC(=O)CNC(=O)CNC(=O)[C@@H](N)Cc1ccc(O)cc1)C(=O)N[C@@H](CCCN=C(N)N)C(=O)N[C@@H](CCCN=C(N)N)C(=O)N[C@H](Cc1c[nH]c2ccccc12)C(=O)N[C@@H](CCCN=C(N)N)C(=O)N1CCC[C@@H]1C(=O)N[C@@H](CCCCN)C(=O)O
Ki [1]: 0.049 nM | IC50 [4]: 12.8 nM | Ki [5]: 5.43 nM | Hill coefficient [6]: 0.98 | Hill coefficient [7]: 0.86 | Hill coefficient [8]: 1 | IC50 (Mu-type opioid receptor [9]): 2.84 nM | Ratio [10]: 110 | Ratio [11]: 1 | Ki (Mu-type opioid receptor [12]): 0.58 nM

CC[C@H](C)[C@H](NC(=O)[C@H](CCCN=C(N)N)NC(=O)[C@H](CCCN=C(N)N)NC(=O)[C@H](CC(C)C)NC(=O)[C@H](Cc1ccccc1)NC(=O)CNC(=O)CNC(=O)[C@@H](N)Cc1ccc(O)cc1)C(=O)N[C@@H](CCCN=C(N)N)C(=O)N1CCC[C@@H]1C(=O)N[C@@H](CCCCN)C(=O)O
IC50 [4]: 12.1 nM

CC(C)C[C@H](NC(=O)[C@H](Cc1ccccc1)NC(=O)[C@@H](Cc1c[nH]c2ccccc12)NC(=O)CNC(=O)[C@@H](N)Cc1ccc(O)cc1)C(=O)N[C@@H](CCCN=C(N)N)C(=O)N[C@@H](CCCN=C(N)N)C(=O)N[C@H](Cc1c[nH]c2ccccc12)C(=O)N[C@@H](CCCN=C(N)N)C(=O)N1CCC[C@@H]1C(=O)N[C@@H](CCCCN)C(=O)O
Ke (Cavia porcellus [2]): 40.5 nM | Ke (Cavia porcellus [3]): 10.3 nM | Ke (Cricetinae gen. sp.): 1127 nM | Ki [1]: 19.6 nM | IC50 [4]: > 10000 nM | Ki [5]: 1040 nM | Hill coefficient [6]: 1.07 | Hill coefficient [7]: 1.31 | Hill coefficient [8]: 1.03 | IC50 (Mu-type opioid receptor [9]): 222 nM | Ke (Oryctolagus cuniculus): 1127 nM | Ratio [10]: 53 | Ratio [11]: 1 | Ki (Mu-type opioid receptor [12]): 327 nM

CC[C@H](C)[C@H](NC(=O)[C@H](CCCN=C(N)N)NC(=O)[C@H](CCCN=C(N)N)NC(=O)[C@H](CC(C)C)NC(=O)[C@H](Cc1ccccc1)NC(=O)CNC(=O)CNC(=O)[C@@H](N)Cc1ccc(O)cc1)C(=O)N[C@@H](CCCN=C(N)N)C(=O)N1CCC[C@H]1C(=O)N[C@@H](CCCCN)C(=O)N[C@@H](CC(C)C)C(=O)N[C@@H](CCCCN)C(=O)N[C@@H](Cc1c[nH]c2ccccc12)C(=O)N[C@@H](CC(=O)O)C(=O)N[C@@H](CC(N)=O)C(=O)N[C@@H](CCC(=O)O)C(=O)O
Hill coefficient [8]: 0.79
